The results in this text go back to ChEMBL document CHEMBL1641478, “Structural and biochemical study on the inhibitory activity of derivatives of 5-nitro-furan-2-carboxylic acid for RNase H function of HIV-1 reverse transcriptase” (Bioorg Med Chem, 2011).

The target of data set [1] is Human immunodeficiency virus type 1 reverse transcriptase (Human immunodeficiency virus 1, UniProt Q72547). The experiment in a line: Inhibition RNase H activity of HIV1 reverse transcriptase expressed in Escherichia coli stain BL21(DE3)pLysS. Put shortly: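 His-tagged p66/p51 RT expressed in E. coli BL21(DE3)pLysS with 1 mM IPTG for 3 h. Substrate: 18-mer RNA labelled with 3′-FAM, annealed to complementary DNA carrying a 5′-BHQ quencher. Reaction used 100 ng RT at 37 °C, with cleavage followed in real time by fluorescence at 488 nm every 150 s. IC50 taken as the concentration halving the cleavage rate relative to control.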

Data set [2] can be described thus: (§1) Cytotoxicity against human MT4 cells after 3 days by MTT assay. The data set is classed as cell-based. The following applies: MT4 cells. In short, it runs like this: (§2)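 Cells in RPMI-1640 with 10% FBS: MT-4 seeded at 4 × 10⁵/mL, 293T at 2 × 10⁵/mL. Compound final concentrations 100, 50, 25 and 12.5 µM, 1% DMSO final, plus an untreated control. Incubated 3 days at 37 °C in 5% CO₂. MTT added for 1 h, then solubilized overnight at 4 °C and read at OD570/690. CC50 derived only when viability fell below 50% at 100 µM.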

Data set [3] is described as follows: Cytotoxicity against human 293T cells after 3 days by MTT assay. The data set is classed as cell-based, HEK-293T. The following applies: for CC50 at 72 h: 293T cells; for CC50: hek-293t, 72 h. Put shortly: as §2
(In general: Tetrazolium assays rely on reduction of a dye to a coloured formazan, in cell work by metabolically active cells.)

Data set [4] has as its system MT4. The description is as §1. The data set is classed as cell-based. The following applies: mt4, 72 h. In short, it runs like this:
as §2

Each structure is given as a SMILES string.

Usually IC50 stands for the point on the concentration scale where inhibition reaches its midpoint. Higher therefore signals a need for much substance. For orientation: CC50 means the concentration that lowers cell viability or growth by half. A lower CC50 goes with harm at low concentration. With `CC(C)(C)N(Cc1ccccc1)C(=O)COC(=O)c1ccc([N+](=O)[O-])o1`, in data set [1], the IC50 is 0.9 µM. For the same compound, the CC50 at 72 h in data set [2] and in data set [3] was > 100 µM throughout.
In turn, `CC(C)OC(=O)COC(=O)c1ccc([N+](=O)[O-])o1` gave an IC50 in data set [1] of 13.2 µM. Moreover, the CC50 at 72 h in data set [2] and in data set [3] was > 100 µM each time.
Regarding `CC(C)(C)NC(=O)COC(=O)c1ccc([N+](=O)[O-])o1`, in data set [1], the IC50 came to 18 µM. Besides, the half-maximal cytotoxic concentration (CC50) at 72 h in data set [2] and in data set [3] was > 100 µM throughout.
On to `CCC(C)(C)NC(=O)COC(=O)c1ccc([N+](=O)[O-])o1`, for which the IC50 in data set [1] came to 5.8 µM. Besides, the CC50 at 72 h in data set [2] and in data set [3] was > 100 µM in each case.
In data set [1], `CC(C)(NC(=O)COC(=O)c1ccc([N+](=O)[O-])o1)c1ccccc1` yielded a concentration for half-maximal inhibition (IC50) of 8.2 µM. The CC50 at 72 h in data set [2] and in data set [3] was > 100 µM throughout.
Regarding `CC(C)(Cc1ccccc1)NC(=O)COC(=O)c1ccc([N+](=O)[O-])o1`, 4.3 µM corresponded to half-maximal inhibition in data set [1] (IC50). In addition, the CC50 at 72 h in data set [2] and in data set [3] was > 100 µM in each case.
`O=C(COC(=O)c1ccc([N+](=O)[O-])o1)NCC1CCCO1` (stereo not given) had an IC50 in data set [1] of 4.2 µM. In addition, the CC50 at 72 h in data set [2] and in data set [3] was > 100 µM throughout.
With `O=C(COC(=O)c1ccc([N+](=O)[O-])o1)NC1Cc2ccccc2C1`, inhibition in data set [1] was half-maximal at 5.5 µM (IC50). In addition, the CC50 at 72 h in data set [2] and in data set [3] was > 100 µM throughout.
`O=C(COC(=O)c1ccc([N+](=O)[O-])o1)NC1CCc2ccccc21` (stereo not given): in data set [1], the IC50 turned out to be 6.1 µM. Further, the CC50 at 72 h in data set [2] and in data set [3] was > 100 µM throughout.
The compound `O=C(COC(=O)c1ccc([N+](=O)[O-])o1)NC1CCCc2ccccc21` (stereo not given) gave a half-inhibitory concentration (IC50) in data set [1] of 4.3 µM. Also, the CC50 at 72 h in data set [2] and in data set [3] was > 100 µM throughout.
In the case of `CC(C)(C)N(CCc1ccccc1)C(=O)COC(=O)c1ccc([N+](=O)[O-])o1`, the IC50 in data set [1] stood at 14.2 µM. For the same compound, the results for the CC50 at 72 h in data set [2] and in data set [3] were > 100 µM and 67 µM, respectively.
On to `CC(C)(C)N(CCCc1ccccc1)C(=O)COC(=O)c1ccc([N+](=O)[O-])o1`, for which the IC50 in data set [1] is > 50 µM. Further, the CC50 result in data set [4] and in data set [3] was “Not Active” throughout.
With `CC(C)(C)N(CCC(=O)c1ccccc1)C(=O)COC(=O)c1ccc([N+](=O)[O-])o1`, the IC50 in data set [1] was > 50 µM. In addition, the CC50 result in data set [4] and in data set [3] was “Not Active” in each case.
In data set [1], `CC(C)(C)N(Cc1ccc([N+](=O)[O-])cc1)C(=O)COC(=O)c1ccc([N+](=O)[O-])o1` gave a concentration for half-maximal inhibition (IC50) of 6.9 µM. Moreover, the CC50 at 72 h in data set [2] and in data set [3] was > 100 µM each time.
In the case of `CC(C)(C)N(Cc1cccc([N+](=O)[O-])c1)C(=O)COC(=O)c1ccc([N+](=O)[O-])o1`, the IC50 in data set [1] is 9.8 µM. Moreover, the results for the CC50 at 72 h in data set [2] and in data set [3] were > 100 µM and 78 µM, respectively.
The matching figures for `CC(=O)Oc1ccc(CN(C(=O)COC(=O)c2ccc([N+](=O)[O-])o2)C(C)(C)C)cc1`: 8.7 µM, > 100 µM and > 100 µM.
Compound `CC(=O)Oc1ccccc1CN(C(=O)COC(=O)c1ccc([N+](=O)[O-])o1)C(C)(C)C` registered an IC50 in data set [1] of 12.8 µM. For the same compound, the CC50 at 72 h in data set [2] and in data set [3] was > 100 µM throughout.
`COc1ccc(CN(C(=O)COC(=O)c2ccc([N+](=O)[O-])o2)C(C)(C)C)cc1` gave an IC50 in data set [1] of 7.5 µM. Further, the CC50 at 72 h in data set [2] and in data set [3] was > 100 µM in each case.
With `CC(C)(C)N(Cc1ccc(OCc2ccccc2)cc1)C(=O)COC(=O)c1ccc([N+](=O)[O-])o1`, the IC50 in data set [1] was > 50 µM. Moreover, the CC50 result in data set [4] and in data set [3] was “Not Active” throughout.
In turn, `CC(C)(C)N(Cc1ccc(F)cc1)C(=O)COC(=O)c1ccc([N+](=O)[O-])o1` returned an IC50 in data set [1] of 8.5 µM. The CC50 at 72 h in data set [2] and in data set [3] was > 100 µM each time.
In turn, `CC(C)(C)N(Cc1ccc(C(F)(F)F)cc1)C(=O)COC(=O)c1ccc([N+](=O)[O-])o1` displayed an IC50 in data set [1] of 8 µM. Besides, the figures for the CC50 at 72 h in data set [2] and in data set [3] were 71 µM and 36 µM, respectively.
The matching figures for `CC(C)(C)N(Cc1cccc(C(F)(F)F)c1)C(=O)COC(=O)c1ccc([N+](=O)[O-])o1`: 8.5 µM, > 100 µM and 68 µM.
The matching figures for `CC(C)(C)N(Cc1ccccc1C(F)(F)F)C(=O)COC(=O)c1ccc([N+](=O)[O-])o1`: 9 µM, 95 µM and 65 µM.
The matching figures for `CC(C)(C)N(Cc1c(F)c(F)c(F)c(F)c1F)C(=O)COC(=O)c1ccc([N+](=O)[O-])o1`: 6.8 µM, > 100 µM and 83 µM.
For the compound `O=C(OCC(=O)N(Cc1ccccc1)CC1CCCO1)c1ccc([N+](=O)[O-])o1` (stereo not given), the IC50 in data set [1] was determined as 7.7 µM. The CC50 at 72 h in data set [2] and in data set [3] was > 100 µM each time.
In data set [1], `O=C(OCC(=O)N(Cc1ccc(O)cc1)CC1CCCO1)c1ccc([N+](=O)[O-])o1` (stereo not given) showed an IC50 of 5 µM. Moreover, the CC50 at 72 h in data set [2] and in data set [3] was > 100 µM throughout.
In the case of `CC(=O)COC(=O)c1ccc([N+](=O)[O-])o1`, the half-inhibitory concentration (IC50) in data set [1] turned out to be 7.1 µM. The CC50 at 72 h in data set [2] and in data set [3] was > 100 µM each time.
Take `CC(C)(C)C(=O)COC(=O)c1ccc([N+](=O)[O-])o1`: half-maximal inhibition in data set [1] (IC50) required 21.9 µM. Further, the CC50 at 72 h in data set [2] and in data set [3] was > 100 µM each time.
In the case of `CC(C)(C)NC(=O)COC(=O)c1ccccc1[N+](=O)[O-]`, in data set [1], the IC50 was > 50 µM.
The same measure, in the same setting: for `CC(C)(C)NC(=O)COC(=O)c1cccc([N+](=O)[O-])c1` the value was > 50 µM.
The same measure, in the same setting: for `CC(C)(C)NC(=O)COC(=O)c1ccc([N+](=O)[O-])cc1` the value was > 50 µM; for `CC(C)(C)N(Cc1ccccc1)C(=O)COC(=O)c1cc([N+](=O)[O-])cc([N+](=O)[O-])c1`, > 50 µM; for `CC(C)(C)N(Cc1ccccc1)C(=O)COC(=O)c1ccco1`, > 50 µM.
The same measure, in the same setting: with `CC(C)(C)NC(=O)COC(=O)c1ccc(Br)o1` the figure was > 50 µM.
As for `CC(C)(C)NC(=O)COC(=O)c1ccc(C(=O)c2ccccc2)o1`, the IC50 in data set [1] was > 50 µM.
On the same count and under the same terms, for `CC(C)(C)NC(=O)COC(=O)c1ccno1` the value was > 50 µM.
For the compound `CC(C)(C)NC(=O)COC(=O)c1ccc(-c2ccccc2[N+](=O)[O-])o1`, the IC50 in data set [1] is > 50 µM.
Same read-out and setting: for `CC(C)(C)NC(=O)COC(=O)c1ccc(-c2cccc([N+](=O)[O-])c2)o1` the value was > 50 µM.
Take `CC(C)(C)NC(=O)COC(=O)c1ccc(-c2ccc([N+](=O)[O-])cc2)o1`: the IC50 in data set [1] was > 50 µM.
Compound `CC(C)(C)NC(=O)COC(=O)c1ccc([N+](=O)[O-])s1` yielded an IC50 in data set [1] of 2.8 µM. Moreover, the CC50 at 72 h in data set [2] and in data set [3] was > 100 µM each time.
`CCC(C)(C)NC(=O)COC(=O)c1ccc([N+](=O)[O-])s1` showed an IC50 in data set [1] of 5.8 µM.
The same measure, in the same setting: for `CCC(C)(C)N(Cc1ccc([N+](=O)[O-])cc1)C(=O)COC(=O)c1ccc([N+](=O)[O-])s1` the value was 33.5 µM.
Same read-out and setting: with `CCC(C)(C)N(Cc1cccc([N+](=O)[O-])c1)C(=O)COC(=O)c1ccc([N+](=O)[O-])s1` the figure was 25.8 µM; with `CC(=O)COC(=O)c1ccc([N+](=O)[O-])s1`, 9.5 µM; with `CC(C)(C)C(=O)COC(=O)c1ccc([N+](=O)[O-])s1`, 5.7 µM.
Same read-out and setting: with `COC(=O)CNC(=O)c1ccc([N+](=O)[O-])o1` the figure was > 50 µM.
Take `CCOC(=O)[C@H](C)NC(=O)c1ccc([N+](=O)[O-])o1`: in data set [1], the IC50 was > 50 µM.
Same read-out and setting: for `CCOC(=O)[C@H](CC(C)C)NC(=O)c1ccc([N+](=O)[O-])o1` the value was > 50 µM; for `CCOC(=O)[C@H](Cc1ccccc1)NC(=O)c1ccc([N+](=O)[O-])o1`, > 50 µM.
Same read-out and setting: with `CCOC(=O)[C@H](Cc1ccc(O)cc1)NC(=O)c1ccc([N+](=O)[O-])o1` the figure was > 50 µM; with `CCOC(=O)[C@@H](NC(=O)c1ccc([N+](=O)[O-])o1)c1ccccc1`, > 50 µM.
Turning to `O=C(OCCc1ccc([N+](=O)[O-])cc1)c1ccc([N+](=O)[O-])o1`, it took 2.1 µM to reach half-maximal inhibition in data set [1] (IC50). Also, the CC50 at 72 h was 28 µM in data set [2] and 36 µM in data set [3].
On the same counts, the results for `CN(OC(=O)c1ccc([N+](=O)[O-])o1)C(=O)c1ccc([N+](=O)[O-])o1` are 2.7 µM, 86 µM and > 100 µM.
